# DNA FID counter = displaces DNA intercalator in HCV helicase counter-screen | 290,000 compounds, 0.17% hits | DNA fluorescent intercalator displacement, fluorescence | AID 1845 | inhibition, % at 7.9 µM; in the data active = inhibition above about 37%;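 note: 0% = vehicle and 100% = reference compound; higher means more ethidium bromide displaced from hairpin DNA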
# SR-BI HDL uptake = inhibitors of mouse SR-BI mediated HDL lipid uptake. Q61009. ldlA[mSR-BI] CHO cells, DiI-HDL uptake fluorescence, 3 h. inhibition, % at 12.5 µM. 320,000 compounds, 0.96% hits;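 active = mean replicate inhibition of at least 70% and a set share of replicates each scoring 70 or more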;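 note: 0% = median of neutral control wells and 100% = median of positive control wells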
# TMEM16A inh = inhibitors of mouse TMEM16A calcium-activated chloride channel | 310,000 compounds, 1.2% hits | Q8BHY3 | HEK293 TMEM16A/YFP iodide influx fluorescence, ionomycin | normalized B-score (activity score, 25-100; higher = stronger inhibition) at 10 µM | AID 588511;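 active = ratio plate-corrected score three or more library SD toward inhibition, starting fluorescence score within five deviations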;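 note: score derived from kinetic fluorescence span divided by baseline fluorescence per well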
# TMEM16A act = activates or potentiates the mouse TMEM16A chloride channel. HEK293 TMEM16A/YFP-H148Q/I152L, iodide quench fluorescence; stronger effect = lower value. 340,000 compounds, 0.3% hits. B-score at 10 µM. Q8BHY3. AID 623877;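 active = fluorescence-ratio B-score plate-corrected deviation score at least 3 library SD below zero, with starting fluorescence score within 5 deviations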;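 note: channel opened by trigger with iodide after compound preincubation; score built on the fluorescence ratio of max minus min over baseline; more negative score means more quench and so TMEM16A activation or potentiation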
# Kir21 inh = inhibitors of mouse Kir2.1 inward-rectifier potassium channel; 310,000 compounds, 0.85% hits; AID 1672; P35561; B-score at 10 µM; HEK293-Kir2.1, FluxOR thallium flux fluorescence; stronger effect = lower value;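 active = fluorescence ratio B-score at or below minus 3 SD of library scores, with starting-brightness B-score within 2 SD, cut at about -4.2 in these data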;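 note: channel flux triggered by added potassium and thallium sulfate stimulus; B-score of peak minus minimum fluorescence over baseline after thallium stimulus; more negative B-score means stronger Kir2.1 block with less thallium influx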
# SR-BI uptake up = activators of SR-BI mediated HDL lipid uptake. CHO ldlA[mSR-BI] cells, DiI-HDL uptake fluorescence, 3 h; 100 = double the neutral-control signal. AID 504775. 320,000 compounds, 0.096% hits. activation, % at 12.5 µM;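 active = mean replicate activation of at least 60% and every replicate at or above 60%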;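 note: 0% = median plate neutral-control signal and 100% = twice that signal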
#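 Test system: SR-BI-overexpressing, LDLR-lacking CHO cells; Medium: Ham's F12 with 0.5% BSA, HEPES 25 mM, pH 7.4; Schedule: 3 h, 37 °C; Technique: bottom-read fluorescence, 550/595 nm.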
# An asterisk follows results filed as active; i = inactive; x = no result shown. Rows were chosen to be rich in hits. Some 3% of all compounds tested hit in one or more screens of this group.
SMILES,DNA FID counter,SR-BI HDL uptake,TMEM16A inh,TMEM16A act,Kir21 inh,SR-BI uptake up
CCOC(=O)Oc1ccc(/C=C2\N=C(C)OC2=O)cc1,0,-17,i,i,1.8,17
O=C(NNC(=O)c1ccccc1O)c1ccc(Cl)c(S(=O)(=O)N2CCc3ccccc32)c1,x,117*,100*,i,0.27,-117
NCCCC(=O)N1c2ccccc2Sc2ccc(Cl)cc21,6,-24,i,i,-1.8,24
COc1cc(/C=C2\SC(=Nc3ccc(O)cc3)NC2=O)cc(OC)c1O,-3,35,i,-4.7*,1.1,-35
Cc1ccc(O)c(C2=NNC(c3ccc(Cl)cc3)C2)c1 (configuration not stated),-9,46,i,i,0.01,-46
O=C(CSCc1ccc(Br)cc1)NCCc1ccccc1,-11,-34,i,i,-4.8*,34
N=c1n(CCN2CCCCC2)c2ccccc2n1CC(O)c1cccc(Br)c1 (configuration not stated),25,4,i,i,-6.8*,-4
O=C(Nc1ccccc1C(=O)N1CCN(c2cccc(Cl)c2)CC1)C1=CSCCO1,-23,1,i,-28*,-2.2,-1
COc1cc(C(=O)NCC(=O)OCc2ccc(F)cc2)cc(OC)c1OC,x,21,x,i,x,-21
CN(C)CC(CCC(CN(C)C)C(O)(c1ccccc1)c1ccccc1)C(O)(c1ccccc1)c1ccccc1 (configuration not stated),36,x,x,x,-5.6*,x
COCCOC(=O)c1[nH]c2c(c1C)C(=O)CC(c1ccccc1)C2 (configuration not stated),-16,68,i,i,0.32,-68
CN(C)S(=O)(=O)c1cccc(C(=O)Nc2cc(Cl)cc(Cl)c2)c1,0,73*,i,i,1.8,-73
Cc1ccccc1NC(=S)c1nc2ccccc2[nH]1,-6,79*,i,i,-1.4,-79
COc1ccc(C(=O)Nc2nc3c(s2)Cc2cc(OC)ccc2-3)cc1,3,87*,i,i,-0.22,-87
Cc1cc2c(cc1C)N[C@]1(C[C@H]3CCCC(=O)N4CC[C@@H](C1)[C@@H]34)C(=NC(C)(C)CC(C)(C)C)N2,x,-19,x,i,x,19
Nc1nonc1-n1nnc(C(=O)N/N=C/c2ccc(OCc3ccc(F)cc3)cc2)c1COc1ccccc1,-1,51,i,i,-0.9,-51
CN(C(=O)CCn1c(=S)oc2ccccc21)c1ccc(F)cc1,-23,-4,i,i,-5.6*,4
CSc1cccc(CN2CCC(Oc3cccc(C(=O)N4CCCC4)c3)CC2)c1,15,16,i,i,-4.8*,-16
Cc1ccccc1OCC(O)Cn1c(SC(C)C)nc2c1c(=O)[nH]c(=O)n2C (configuration not stated),-29,x,i,i,0.12,x
Cc1ccc(NC(=O)c2c(C(F)(F)F)nn(C)c2SCc2ccc(Cl)cc2)cc1C,-15,40,i,i,0.03,-40
COc1ccc(C(CCNCc2ccc(OC(C)C)cc2)c2ccccc2OC)cc1 (configuration not stated),18,-10,25*,i,-9.9*,10
COc1nc(SC)nc(Cl)c1Cc1ccc(OC(C)C)cc1,-5,2,i,i,-0.22,-2
CC(C)C(NC(=O)C12CC3CC(CC(C3)C1)C2)C(=O)N/N=C/C1=C(N2CCOCC2)C(=C\c2ccc([N+](=O)[O-])cc2)/CC1 (configuration not stated),-6,99*,i,i,-0.09,-99
CCN(CCCNC(=O)COc1cc(=O)n(C)c2ccccc12)c1cccc(C)c1,-17,-7,i,i,-6.8*,7
CNCCCOc1ccc(Cl)cc1C(C)(C)C,22,-10,i,i,-9.6,10
Cc1ccc(S(=O)(=O)N2[C@@H](c3ccccc3)C(C(=O)O)=CC[C@H]2c2ccc(Cl)c(Cl)c2)cc1,x,-20,100*,i,x,20
CSc1ccc(CNc2ccc(Cl)cc2)cc1,2,1,25*,i,0.3,-1
COc1ccc(-c2nc(-c3cccc(C)c3)no2)cc1OC,1,12,i,i,-0.96,-12
Cc1cccc(N2C(=O)N3[C@@H]4c5ccccc5OC[C@@H]4[C@@H](c4ccccc4)[C@@]3(C)C2=O)c1,-38,-2,i,i,0.04,2
COc1ccc(NC(=O)CCCNC(=O)Cn2cnc3sc(C)c(C)c3c2=O)cc1Cl,-22,x,i,i,0.11,x

# Screening data (PubChem BioAssay)
